Here are results for 24 compounds from PubChem BioAssay AID638 (SRMLSC, 2007).

As a reminder, the IC50 is the concentration at which inhibition is half-maximal.

For the assay, the system named is E. coli BW25113 wild type growth inhibition, OD615. Briefly: growth inhibition of wild-type E. coli, dose response, BW25113 wild type, OD615 (AID 638). In outline:
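assay system = wild-type Escherichia coli strain BW25113 growth | medium = Kanamycin-supplemented LB broth | measured by = optical density (absorbance) at 615 nm | timing = bacterial exposure to compound 20 h at 37 °C | doses = compound concentration series | measure = IC50 from 4-parameter logistic, bounds fixed 0–100% | controls = chloramphenicol 30 µM control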
Turning to `O=c1ccsn1Cc1ccccc1`, the half-maximal inhibitory concentration (IC50) was 23.6 µM. The figure for `CCn1cc(C(=O)NCc2ccc3c(c2)OCO3)c(=O)c2cc(F)c(N3CCN(C)CC3)cc21` is 28.2 µM; for `O=S1(=O)Nc2c(ccc3cccnc23)-c2ccccc21` it is 26.8 µM; for `CN(C)[C@@H]1C(=O)C(C(N)=O)=C(O)[C@@]2(O)C(=O)C3=C(O)c4c(O)ccc(Cl)c4[C@@H](O)[C@H]3C[C@@H]12` it is 0.609 µM. To `Oc1c(CN2CCCCC2)cc(Br)c2cccnc12` belongs 61.3 µM; to `c1ccc(-c2cccc(-c3ccccn3)n2)nc1`, 66.8 µM; to `COc1cccc(C(=O)Nc2nnc(-c3cccs3)o2)c1`, 79.6 µM. On to `N#Cc1ccc(NC(=O)Nc2ccc(Cl)cc2)cc1`, for which the IC50 is 49.2 µM. `CC(=O)c1c(C)n([O-])c2ccccc2[n+]1=O`: the IC50 was 19.5 µM.

As to `CCCCOc1ccc(NC2=NC3(CCCCC3)N=C(N)N2)cc1`, the IC50 was 89 µM. The figure for `CCSc1nnc(NC(=O)c2ccccn2)s1` is 92.8 µM.

With `Cc1ccsc1C(=O)Nc1nnc(-c2ccco2)o1`, the IC50 was 60.3 µM.

`CCn1cc(C(=O)O)c(=O)c2cc(F)c(N3CCN(C(=O)Nc4ccccc4)CC3)cc21`: the IC50 is 2.28 µM.

In the case of `NC1C2CN(c3nc4c(cc3F)c(=O)c(C(=O)O)cn4-c3ccc(F)cc3F)CC12` (centres undefined), the IC50 was less than 0.195 µM. The figure for `COc1c(N2CCNC(C)C2)c(F)cc2c(=O)c(C(=O)O)cn(C3CC3)c12` (centres undefined) is less than 0.195 µM; for `CCn1cc(C(=O)Nc2nncs2)c(=O)c2cc(F)c(N3CCN(C(=O)c4ccco4)CC3)cc21` it is 75.6 µM. To `O=C(Nc1cccc(Cl)c1)Nc1nccs1` belongs 96.1 µM; to `CN1CCN(c2c(F)cc3c(=O)c(C(=O)O)cn4c3c2SCC4)CC1`, 1.1 µM. To `C=CCNc1ncnc2c1[nH]c1ccc(C)cc12` belongs 35.4 µM. As for `CO[C@@]1(NC(=O)Cc2cccs2)C(=O)N2C(C(=O)O)=C(COC(N)=O)CS[C@@H]21`, the IC50 is 7.91 µM. The figure for `CCC(=O)N1CCN(c2cc3c(cc2F)c(=O)c(C(=O)O)cn3CC)CC1` is 3.16 µM; for `CC(=O)OCC1=C(C(=O)O)N2C(=O)[C@@H](NC(=O)Cc3cccs3)[C@H]2SC1` it is 10.6 µM; for `O=C(Nc1nnc(-c2ccccc2)o1)c1ccc(Cl)cc1` it is 102 µM. The figure for `COc1cc(Cc2cnc(N)nc2N)cc(OC)c1OC` is 0.688 µM.
